In ChEMBL document CHEMBL1155341, “Synthesis and antibacterial activity of 7-(1,2,3,4-tetrahydropyrrolo[1,2-a]pyrazin-7-yl) quinolones” (2009):
Converted amounts (≈) assume the structure as drawn. The source made the active and inactive calls. No cut-off for these calls is given here.

What was measured:
Format in all cases: functional
[1] = system: Escherichia coli; experiment: Antibacterial activity against ciprofloxacin susceptible Escherichia coli ATCC 25922 by broth microdilution method
How it was run: (§1)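 Broth microdilution per CLSI (NCCLS M7-A5) guidelines; MIC taken as lowest concentration inhibiting visible growth. Strains are ciprofloxacin-susceptible reference strains.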

[2] = system: Staphylococcus aureus; experiment: Antibacterial activity against ciprofloxacin susceptible Staphylococcus aureus subsp. aureus ATCC 13709 by broth microdilution method; how it was run: as §1
[3] = system: Staphylococcus aureus; experiment: Antimicrobial activity against Staphylococcus aureus subsp. aureus ATCC 13709 infected in po dosed Swiss Webster mouse treated 1 hr after infection measured fter 3 days; settings: ATCC 13709, po
How it was run: (§2)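 Female Swiss-Webster mice infected ip with S. aureus ATCC13709; test compound given subcutaneously or orally 1 h post-infection; mortality followed for three days; untreated infected mice served as controls.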

[4] = system: Streptococcus pneumoniae; experiment: Antibacterial activity against ciprofloxacin resistant Streptococcus pneumoniae OC5462 by broth microdilution method
How it was run: (§3)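 MIC determined by broth microdilution following CLSI (formerly NCCLS) M7-A5 guidelines for aerobically growing bacteria. MIC is the lowest compound concentration inhibiting visible growth. Strains are ciprofloxacin-resistant clinical isolates tested within a six-strain abbreviated panel.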

[5] = system: Streptococcus pneumoniae; experiment: Antibacterial activity against ciprofloxacin resistant Streptococcus pneumoniae OC5458 by broth microdilution method; how it was run: as §3
[6] = system: Streptococcus pneumoniae; experiment: Antibacterial activity against ciprofloxacin resistant Streptococcus pneumoniae OC5465 by broth microdilution method; how it was run: as §3
[7] = system: Staphylococcus aureus; experiment: Antimicrobial activity against Staphylococcus aureus subsp. aureus ATCC 13709 infected in sc dosed Swiss Webster mouse treated 1 hr after infection measured fter 3 days; settings: ATCC 13709, sc; how it was run: as §2
[8] = system: Streptococcus pneumoniae; experiment: Antibacterial activity against ciprofloxacin susceptible Streptococcus pneumoniae ATCC 49619 by broth microdilution method; how it was run: as §1

Compound | MIC [1] | MIC [2] | ED50 [3] | MIC [4] | MIC [5] | MIC [6] | ED50 [7] | MIC [8]
O=C(O)c1cn(C2CC2)c2cc(N3CCNCC3)c(F)cc2c1=O [CIPROFLOXACIN] | 0.03 µg/mL (≈ 0.0905 µM) | 0.12 µg/mL (≈ 0.362 µM) | 10.8 mg/kg | > 16 µg/mL | > 16 µg/mL | > 16 µg/mL | 1.4 mg/kg | 1 µg/mL (≈ 3.02 µM)
C[C@@H]1NCCn2cc(-c3ccc4c(c3OC(F)F)N(C3CC3)CC(C(=O)O)C4=O)cc21 (stereo not given in full) | 4 µg/mL (≈ 9.27 µM) | 0.5 µg/mL (≈ 1.16 µM) | – | 16 µg/mL (≈ 37.1 µM) | 4 µg/mL (≈ 9.27 µM) | 2 µg/mL (≈ 4.64 µM) | – | 1 µg/mL (≈ 2.32 µM)
C[C@H]1Cn2cc(-c3c(F)cc4c5c3OC[C@H](C)N5CC(C(=O)O)C4=O)cc2CN1 (stereo not given in full) | 4 µg/mL (≈ 10 µM) | 0.25 µg/mL (≈ 0.626 µM) | – | 8 µg/mL (≈ 20 µM) | 4 µg/mL (≈ 10 µM) | 0.5 µg/mL (≈ 1.25 µM) | – | 1 µg/mL (≈ 2.5 µM)
O=C(O)C1CN(C2CC2)c2c(ccc(-c3cc4n(c3)CCNC4)c2OC(F)F)C1=O (stereo not given) | 1 µg/mL (≈ 2.4 µM) | 0.06 µg/mL (≈ 0.144 µM) | – | 8 µg/mL (≈ 19.2 µM) | inactive | 0.25 µg/mL (≈ 0.599 µM) | – | 0.5 µg/mL (≈ 1.2 µM)
C[C@H]1Cn2cc(-c3cc4c(cc3F)C(=O)C(C(=O)O)CN4C3CC3)cc2CN1 (stereo not given in full) | 2 µg/mL (≈ 5.22 µM) | 0.06 µg/mL (≈ 0.156 µM) | – | 4 µg/mL (≈ 10.4 µM) | 2 µg/mL (≈ 5.22 µM) | 0.12 µg/mL (≈ 0.313 µM) | – | 0.5 µg/mL (≈ 1.3 µM)
C[C@@H]1NCCn2cc(-c3c(F)cc4c(c3OC(F)F)N(C3CC3)CC(C(=O)O)C4=O)cc21 (stereo not given in full) | 1 µg/mL (≈ 2.23 µM) | 0.25 µg/mL (≈ 0.556 µM) | – | 8 µg/mL (≈ 17.8 µM) | 2 µg/mL (≈ 4.45 µM) | 2 µg/mL (≈ 4.45 µM) | – | 2 µg/mL (≈ 4.45 µM)
C[C@@H]1NCCn2cc(-c3c(F)cc4c5c3OC[C@H](C)N5CC(C(=O)O)C4=O)cc21 (stereo not given in full) | 4 µg/mL (≈ 10 µM) | 0.25 µg/mL (≈ 0.626 µM) | – | 8 µg/mL (≈ 20 µM) | 4 µg/mL (≈ 10 µM) | 0.5 µg/mL (≈ 1.25 µM) | – | 1 µg/mL (≈ 2.5 µM)
C[C@H]1NCCn2cc(-c3cc4c(cc3F)C(=O)C(C(=O)O)CN4C3CC3)cc21 (stereo not given in full) | 4 µg/mL (≈ 10.4 µM) | 0.25 µg/mL (≈ 0.652 µM) | – | 16 µg/mL (≈ 41.7 µM) | 8 µg/mL (≈ 20.9 µM) | 0.25 µg/mL (≈ 0.652 µM) | – | 1 µg/mL (≈ 2.61 µM)
C[C@@H]1NCCn2cc(-c3cc4c(cc3F)C(=O)C(C(=O)O)CN4C3CC3)cc21 (stereo not given in full) | 4 µg/mL (≈ 10.4 µM) | 0.25 µg/mL (≈ 0.652 µM) | – | 16 µg/mL (≈ 41.7 µM) | 4 µg/mL (≈ 10.4 µM) | 0.5 µg/mL (≈ 1.3 µM) | – | 1 µg/mL (≈ 2.61 µM)
COc1c(-c2cc3n(c2)CCNC3)c(F)cc2c1N(C1CC1)CC(C(=O)O)C2=O (stereo not given) | 1 µg/mL (≈ 2.5 µM) | 0.03 µg/mL (≈ 0.0751 µM) | – | 1 µg/mL (≈ 2.5 µM) | 1 µg/mL (≈ 2.5 µM) | 0.12 µg/mL (≈ 0.3 µM) | – | 0.25 µg/mL (≈ 0.626 µM)
C[C@H]1Cn2cc(-c3nc4c(cc3F)C(=O)C(C(=O)O)CN4C3CC3)cc2CN1 (stereo not given in full) | 2 µg/mL (≈ 5.2 µM) | 0.06 µg/mL (≈ 0.156 µM) | – | 8 µg/mL (≈ 20.8 µM) | 8 µg/mL (≈ 20.8 µM) | 0.25 µg/mL (≈ 0.65 µM) | – | 0.5 µg/mL (≈ 1.3 µM)
COc1c(-c2cc3n(c2)CCN[C@H]3C)c(F)cc2c1N(C1CC1)CC(C(=O)O)C2=O (stereo not given in full) | 2 µg/mL (≈ 4.84 µM) | 0.12 µg/mL (≈ 0.29 µM) | – | 4 µg/mL (≈ 9.67 µM) | 1 µg/mL (≈ 2.42 µM) | 0.5 µg/mL (≈ 1.21 µM) | – | 0.5 µg/mL (≈ 1.21 µM)
C[C@H]1Cn2cc(-c3nc4c(cc3F)C(=O)C(C(=O)O)CN4c3ccc(F)cc3F)cc2CN1 (stereo not given in full) | 16 µg/mL (≈ 35.1 µM) | 0.12 µg/mL (≈ 0.263 µM) | – | 16 µg/mL (≈ 35.1 µM) | 16 µg/mL (≈ 35.1 µM) | 2 µg/mL (≈ 4.38 µM) | – | 1 µg/mL (≈ 2.19 µM)
C[C@@H]1NCCn2cc(-c3nc4c(cc3F)C(=O)C(C(=O)O)CN4C3CC3)cc21 (stereo not given in full) | 8 µg/mL (≈ 20.8 µM) | 0.5 µg/mL (≈ 1.3 µM) | – | 8 µg/mL (≈ 20.8 µM) | 8 µg/mL (≈ 20.8 µM) | 1 µg/mL (≈ 2.6 µM) | – | 1 µg/mL (≈ 2.6 µM)
COc1c(-c2cc3n(c2)CCN[C@@H]3C)c(F)cc2c1N(C1CC1)CC(C(=O)O)C2=O (stereo not given in full) | 8 µg/mL (≈ 19.3 µM) | 0.25 µg/mL (≈ 0.605 µM) | – | 16 µg/mL (≈ 38.7 µM) | > 16 µg/mL | 2 µg/mL (≈ 4.84 µM) | – | 2 µg/mL (≈ 4.84 µM)
C[C@H]1NCCn2cc(-c3ccc4c(c3OC(F)F)N(C3CC3)CC(C(=O)O)C4=O)cc21 (stereo not given in full) | 4 µg/mL (≈ 9.27 µM) | 0.5 µg/mL (≈ 1.16 µM) | – | 16 µg/mL (≈ 37.1 µM) | 8 µg/mL (≈ 18.5 µM) | 4 µg/mL (≈ 9.27 µM) | – | 1 µg/mL (≈ 2.32 µM)
C[C@H]1COc2c(-c3cc4n(c3)CCNC4)c(F)cc3c2N1CC(C(=O)O)C3=O (stereo not given in full) | > 16 µg/mL | 0.5 µg/mL (≈ 1.3 µM) | – | > 16 µg/mL | > 16 µg/mL | 1 µg/mL (≈ 2.59 µM) | – | 2 µg/mL (≈ 5.19 µM)
COc1c(-c2cc3n(c2)C[C@H](C)NC3)c(F)cc2c1N(C1CC1)CC(C(=O)O)C2=O (stereo not given in full) | 0.5 µg/mL (≈ 1.21 µM) | 0.03 µg/mL (≈ 0.0726 µM) | 4 mg/kg | 1 µg/mL (≈ 2.42 µM) | 0.5 µg/mL (≈ 1.21 µM) | 0.25 µg/mL (≈ 0.605 µM) | < 1.25 mg/kg | 0.12 µg/mL (≈ 0.29 µM)
COc1c(-c2cc3n(c2)C[C@@H](C)NC3)c(F)cc2c1N(C1CC1)CC(C(=O)O)C2=O (stereo not given in full) | 1 µg/mL (≈ 2.42 µM) | 0.25 µg/mL (≈ 0.605 µM) | – | 2 µg/mL (≈ 4.84 µM) | 1 µg/mL (≈ 2.42 µM) | 0.5 µg/mL (≈ 1.21 µM) | – | 0.25 µg/mL (≈ 0.605 µM)
C[C@H]1Cn2cc(-c3ccc4c(c3OC(F)F)N(C3CC3)CC(C(=O)O)C4=O)cc2CN1 (stereo not given in full) | 1 µg/mL (≈ 2.32 µM) | 0.12 µg/mL (≈ 0.278 µM) | – | 8 µg/mL (≈ 18.5 µM) | 1 µg/mL (≈ 2.32 µM) | 1 µg/mL (≈ 2.32 µM) | – | 1 µg/mL (≈ 2.32 µM)
C[C@@H]1NCCn2cc(-c3nc4c(cc3F)C(=O)C(C(=O)O)CN4c3ccc(F)cc3F)cc21 (stereo not given in full) | > 16 µg/mL | 1 µg/mL (≈ 2.19 µM) | – | > 16 µg/mL | > 16 µg/mL | 8 µg/mL (≈ 17.5 µM) | – | 4 µg/mL (≈ 8.76 µM)
